Paper PMC7699451 (Drug Design, Development and Therapy, 2020)
Where two headings read alike, the source gives them in different places.

How the values were obtained:
[1] = Plasma pharmacokinetics at steady-state, LC-MS/MS, noncompartmental analysis; format: in vivo, human; conditions: for MR, metabolic ratio (AUCτ,ss of metabolite/AUCτ,ss of parent) / AUCτ,ss / Cmax,ss / CLss/F / Ctrough,ss: mean ± SD, N = 34
How it was run: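 Oral DPP-4 inhibitor 5 mg once daily, alone for 7 days or with sulfonylurea 4 mg. Plasma was sampled pre-dose and at 1, 2, 3, 4, 5, 6, 8 and 12 h at steady state, spun at 1900 g (4°C, 10 min) and frozen below −70°C. LC-MS/MS was linear over 0.1–60 μg/L. Noncompartmental analysis: Cmax,ss observed; AUCτ,ss and CLss by the linear-log trapezoidal method.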

[2] = tested on: serum insulin; experiment: Oral glucose tolerance test, serum insulin; format: in vivo, human; conditions: OGTT 75 g glucose, steady-state; mean ± SD; N = 34
How it was run: (§1)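 Healthy Korean men aged 19–45 years (BMI 18–27 kg/m2) in a randomized, open-label, 3-period crossover study. Treatments were oral once daily: DPP-4 inhibitor 5 mg, sulfonylurea 4 mg, or both. After an overnight fast, subjects took 75 g glucose; serum glucose and insulin were sampled at 0, 0.25, 0.5, 1, 1.5, 2 and 3 h, at baseline (day −1) and at steady state. Peaks were read directly; areas used the linear trapezoidal method. Δ values subtracted baseline at each time point.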

[3] = cited from earlier work
[4] = tested on: CYP enzymes; conditions: ref unpublished in-house data; cited from earlier work
[5] = tested on: serum glucose; experiment: Oral glucose tolerance test, serum glucose; format: in vivo, human; conditions: OGTT 75 g glucose, steady-state, mean ± SD, N = 34
How it was run: as §1

[6] = Safety and tolerability, adverse events; format: in vivo, human
How it was run: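 Adverse events, physical examinations, vital signs, 12-lead ECG and clinical laboratory tests were monitored throughout the crossover study in dosed healthy men. Investigators assessed whether each adverse event was related to treatment.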

[7] = Urinary excretion of evogliptin at steady-state; format: in vivo, human; conditions: for CL renal: human, urine and plasma, oral
How it was run: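 At steady state of oral DPP-4 inhibitor 5 mg once daily, urine was collected over 0–24 h and frozen below −70°C. Parent drug was measured by LC-MS/MS (linear 5–50,000 μg/L). feτ,ss was the amount excreted unchanged divided by that day's dose. Renal clearance was the amount excreted divided by plasma AUCτ,ss.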

[8] = EVO+GLI: evogliptin 5 mg and glimepiride 4 mg once daily
[9] = EVO+GLI: evogliptin 5 mg and glimepiride 4 mg once daily, plasma
[10] = EVO: evogliptin 5 mg once daily
[11] = EVO: evogliptin 5 mg once daily, plasma
[12] = GLI: glimepiride 4 mg once daily
[13] = GLI: glimepiride 4 mg once daily, plasma

CC(C)(C)OC[C@@H]1C(=O)NCCN1C(=O)C[C@H](N)[C@@H](O)c1cc(F)c(F)cc1F [Evogliptin M7, 4(S)-hydroxyevogliptin]
MR, metabolic ratio (AUCτ,ss of metabolite/AUCτ,ss of parent) [1, 8]: 0.09 ± 0.02 (0.04–0.13) | AUCτ,ss [1, 9]: 10.1 ± 2.8 (5.5–17) μg·h/L | Cmax,ss [1, 9]: 0.7 ± 0.2 (0.4–1.0) μg/L | MR, metabolic ratio (AUCτ,ss of metabolite/AUCτ,ss of parent) [1, 10]: 0.09 ± 0.02 (0.03–0.12) | AUCτ,ss [1, 11]: 9.8 ± 2.4 (6.3–14.6) μg·h/L | Cmax,ss [1, 11]: 0.7 ± 0.2 (0.4–1.2) μg/L

CC(C)(C)OC[C@@H]1C(=O)NCCN1C(=O)C[C@H](N)[C@H](O)c1cc(F)c(F)cc1F [Evogliptin M8, 4(R)-hydroxyevogliptin]
MR, metabolic ratio (AUCτ,ss of metabolite/AUCτ,ss of parent) [1, 8]: 0.1 ± 0.02 (0.05–0.13) | AUCτ,ss [1, 9]: 10.4 ± 2.5 (6–17) μg·h/L | Cmax,ss [1, 9]: 0.6 ± 0.2 (0.3–1) μg/L | MR, metabolic ratio (AUCτ,ss of metabolite/AUCτ,ss of parent) [1, 10]: 0.09 ± 0.02 (0.04–0.13) | AUCτ,ss [1, 11]: 10.3 ± 2.1 (6.8–14.7) μg·h/L | Cmax,ss [1, 11]: 0.6 ± 0.2 (0.4–1.1) μg/L

CC(C)(C)OC[C@@H]1C(=O)NCCN1C(=O)C[C@H](N)Cc1cc(F)c(F)cc1F [Evogliptin, evogliptin]
AUEC, area under the serum insulin-time curve [2]: 91.1 ± 48.6 (31.4–265) μIU·h/mL | Emax, maximum serum insulin level [2]: 53.1 ± 25.2 (16.3–124.2) μIU/mL | ΔAUEC, difference in the area under the serum insulin-time curve from baseline [2]: −19.2 ± 46.6 (−179.9–36.1) μIU·h/mL | ΔEmax, difference in maximum serum insulin level from baseline [2]: −20.4 ± 35.5 (−142.5–21.7) μIU/mL | Tmax, time to reach maximal plasma concentration ([3]; after oral administration): approximately 5 h | CLss/F [1, 8]: 46.9 ± 8.3 (28.4–62.4) L/h | Ctrough,ss [1, 9]: 3.1 ± 0.7 (2.2–5.1) μg/L | CLss/F [1, 10]: 45.6 ± 7.5 (26.5–56.1) L/h | Ctrough,ss [1, 11]: 3.3 ± 0.7 (2.2–5.6) μg/L | Day on which steady-state was achieved ([1]; evogliptin 5 mg once daily): 4 days | Tmax ([1]; human, plasma, oral): 3.5 h | half-life ([1]; human, plasma, oral): 23.6 ± 5.9 h | AUC ([1]; human, plasma, oral, 5 mg): 113 ± 21.6 ng·h/mL | Cmax ([1]; human, plasma, oral, 5 mg): 6.7 ± 1.4 ng/mL | half-life ([1]; human, plasma, oral, 5 mg): 28.4 ± 8.9 h | Induction or inhibition of CYP enzymes [4]: did not induce or inhibit CYP enzymes | Gmax, maximum serum glucose level ([5]; healthy male subjects): 136.7 mg/dL | 2 h PBG, 2 hour postprandial blood glucose [5]: 114.7 ± 17.3 (83–164) mg/dL | AUGC, area under the serum glucose-time curve [5]: 334.9 mg·h/dL | ΔAUGC, difference in the area under the serum glucose-time curve from baseline [5]: −35.8 ± 39.2 (−137.6–18.5) mg·h/dL | ΔGmax, difference in maximum serum glucose level from baseline [5]: −53.2 ± 32 (−162– −12) mg/dL | AUGC, area under the serum glucose-time curve ([5]; listed as EVO): 334.9 ± 31.7 (260–406.5) mg·h/dL | Diarrhea: number of subjects who reported adverse drug reactions (number of ADRs) ([6]; N = 35): 1 (1) | feτ,ss, fraction excreted unchanged in urine during the dosing interval ([7]; EVO: evogliptin 5 mg once daily, urine 0–24 h, mean ± SD, N = 34): 19.1 ± 7.2 (6.7–43.9) % | CL renal [7]: 148 mL/min | CL renal ([7]; 5 mg): 140 mL/min

CCC1=C(C)CN(C(=O)NCCc2ccc(S(=O)(=O)NC(=O)NC3CCC(CO)CC3)cc2)C1=O (stereo not drawn) [Glimepiride M1, hydroxyglimepiride]
MR, metabolic ratio (AUCτ,ss of metabolite/AUCτ,ss of parent) [1, 8]: 0.39 ± 0.1 (0.19–0.62) | AUCτ,ss [1, 9]: 652.6 ± 197.7 (387–1331.4) μg·h/L | Cmax,ss [1, 9]: 84.2 ± 19 (55.8–137) μg/L | MR, metabolic ratio (AUCτ,ss of metabolite/AUCτ,ss of parent) [1, 12]: 0.4 ± 0.11 (0.2–0.63) | AUCτ,ss [1, 13]: 611.9 ± 180.7 (309.4–1179.5) μg·h/L | Cmax,ss [1, 13]: 81.3 ± 20.6 (47.7–135.3) μg/L

CCC1=C(C)CN(C(=O)NCCc2ccc(S(=O)(=O)NC(=O)N[C@H]3CC[C@H](C)CC3)cc2)C1=O [Glimepiride, glimepiride]
AUEC, area under the serum insulin-time curve [2]: 141.7 ± 65.5 (40.7–318.2) μIU·h/mL | Emax, maximum serum insulin level [2]: 86.4 ± 43.8 (29.7–248.4) μIU/mL | ΔAUEC, difference in the area under the serum insulin-time curve from baseline [2]: 17.9 ± 60.1 (−174.5–157.2) μIU·h/mL | ΔEmax, difference in maximum serum insulin level from baseline [2]: 12.9 ± 45.2 (−109.2–122.1) μIU/mL | Tmax ([3]; after oral administration): ≤ 3 h | half-life [3]: 1.2 to 1.5 h | CLss/F [1, 8]: 2.5 ± 0.8 (1.2–4.5) L/h | Ctrough,ss [1, 9]: 4.2 ± 6.3 (0–24.7) μg/L | CLss/F [1, 12]: 2.7 ± 1 (1.2–5.1) L/h | Ctrough,ss [1, 13]: 8.6 ± 10.9 (0–51.9) μg/L | half-life ([1]; human, plasma, oral): 4.2 ± 2 h | AUC ([1]; human, plasma, oral, 4 mg): 1670 ± 624 ng·h/mL | Cmax ([1]; human, plasma, oral, 4 mg): 327 ± 98.5 ng/mL | half-life ([1]; human, plasma, oral, 4 mg): 4.7 ± 2.2 h | 2 h PBG, 2 hour postprandial blood glucose [5]: 94.7 ± 23.9 (44–140) mg/dL | AUGC, area under the serum glucose-time curve [5]: 291.8 mg·h/dL | ΔAUGC, difference in the area under the serum glucose-time curve from baseline [5]: −67.5 ± 60 (−179.6–69.4) mg·h/dL | ΔGmax, difference in maximum serum glucose level from baseline [5]: −68.9 ± 25.1 (−129– −22) mg/dL | AUGC, area under the serum glucose-time curve ([5]; listed as GLI): 291.8 ± 48.5 (216.1–429.6) mg·h/dL | Number of AEs considered related to the investigational products ([6]; 35 subjects in safety assessment): five | Cold sweat: number of subjects who reported adverse drug reactions (number of ADRs) ([6]; N = 35): 1 (1) | Dizziness: number of subjects who reported adverse drug reactions (number of ADRs) ([6]; N = 35): 1 (1) | Hypoglycemia: number of subjects who reported adverse drug reactions (number of ADRs) ([6]; N = 35): 1 (1) | Increased blood bilirubin: number of subjects who reported adverse drug reactions (number of ADRs) ([6]; N = 35): 1 (1) | Nausea: number of subjects who reported adverse drug reactions (number of ADRs) ([6]; N = 35): 1 (1)
